T cruzi inh = blocks replication of Trypanosoma cruzi; 300,000 tested, 1.4% active; AID 1885; inhibition, % (concentration not given with the values); T. cruzi beta-gal in NIH3T3, luminescence, 90 h;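 active means mean inhibition across valid replicates above about 55%, limit read from the data; inconclusive means mean below that limit but half or more replicates reach it; inactive means mean below it, under half of replicates reach it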;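 further: signal also drops with host cell toxicity which is not excluded here; 0% = plate median of DMSO wells and 100% = zero luminescence signal; higher percent means less beta-gal luminescence so fewer parasites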
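System: Mouse NIH/3T3 fibroblasts infected with β-gal-expressing T. cruzi Tulahuen C4 | Quantity: NIH/3T3 cells, 5,000 per well | Reagent: 5000 reporter trypomastigotes per well | Dosing: Compound pinned at 50 nL/well, DMSO | Schedule: 3 h host attachment, then at least 90 h co-culture | Detection: GalScreen luminescence, 60 min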
Lmaj promast = inhibitors of Leishmania major promastigote growth. Leishmania major promastigotes, resazurin fluorescence viability. 200,000 tested, 9% active. inhibition, % at 10 µM; in the data active means inhibition above about 50%;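 further: promastigotes grown with compound for 44 hours at 28 °C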
Beta cell apopt = blocks beta cell apoptosis; INS-1E cytokine-induced death, ATP luminescence, 48 h; percent of positive-control rescue, neutral wells zero; 300,000 tested, 0.8% active; protection from apoptosis, % (no concentration beside the values);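 active means Every replicate reaches about 75%, or at least half do and their mean reaches it too, limit read from the data; inconclusive means At least half of replicates reach the limit but their mean does not; inactive means Under half of replicates reach the limit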;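 further: 0% = cytokine-treated negative control wells and 100% = positive control rescue; higher means more ATP so stronger rescue from cytokine killing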
CSC inhib = blocks cancer stem cells; cancer stem cell-like cells viability, luminescence; inhibition, % at 7.5 µM; 300,000 tested, 1.1% active; AID 2717; in the data active means inhibition above about 75%; inconclusive means no clear call, values can overlap the other calls; tested in HMLE shEcad cells
Mdm2-MdmX inh = disrupts the human Mdm2-MdmX interaction; O15151+Q00987; SaOS-2 split-luciferase Mdm2/MdmX complementation, luminescence; inhibition, % at 8 µM; 330,000 tested, 3% active;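 active means inhibition of at least 50% at 8 µM in the primary screen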
SKKanGAS inh = blocks kanamycin growth of S. pyogenes SKKanGAS strain | BacTiter-Glo, 6 h | inhibition, % at 7.5 µM | 300,000 tested, 1.3% active | AID 1662;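 active means mean replicate score, as percent of positive control median, at least 50; inconclusive means mean below 50 but one replicate at or above 50; inactive means mean and every replicate below 50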;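 further: strain carries kanamycin resistance gene driven by streptokinase promoter and grows in 40 µg/ml kanamycin; loss of luminescence reflects streptokinase promoter inhibition or plain growth inhibition; 0% = median of DMSO wells and 100% = positive control at its reference dose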
Lmaj promast 1uM = L. major promastigote growth inhibition, 1 uM repeat; shares compounds with Lmaj promast; resazurin fluorescence, 48 h; inhibition, % at 1 µM; 1,100 tested, 13% active;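 active means inhibition above about 50% in both repeat tests, limit read from the data; inconclusive means one repeat under the set limit, the other over it; inactive means both repeats under the set limit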
Numbers without * were called inactive; ? = inconclusive; . = not tested or not shown. Shown are actives, neighbours in structure and some others; about 9.4% of the full set was active somewhere.

SMILES	T cruzi inh	Lmaj promast	Beta cell apopt	CSC inhib	Mdm2-MdmX inh	SKKanGAS inh	Lmaj promast 1uM
Cc1ccc(N(C(=O)CNC(=O)c2cccs2)C(C(=O)NC2CCCC2)c2ccncc2)cc1 (stereo not given)	-13.1	.	-5.5	-3.5	-17.4	2.7	.
CC1=C(C(=O)Nc2cc(-c3cccc(F)c3)[nH]n2)C2(CCCCC2)OC1=O	8.6	100.1*	1.6	10.7	22.4	15.7	88.8*
Cc1ccccc1N(C(=O)c1cccs1)c1nc2ccccc2s1	8.6	98.8*	9.0	14.8	-14.1	14.3	?
CCOC(=O)C(C)On1c(-c2cccc(Cl)c2)nc2ccc([N+](=O)[O-])cc21 (stereo not given)	13.0	95.2*	22.6	14.4	1.9	-15.7	-3.4
Cc1ccccc1-c1cc2c(nn1)-c1ccccc1C2=O	-0.6	93.4*	7.4	107.9*	-32.3	26.7	-13.3
C1=Nc2ccccc2CN1c1ccccc1	4.8	85.1*	-2.8	-3.7	-21.3	-1.4	-8.2
CCOC(=O)C1CCN(C(=O)COc2ccc(Br)cc2C)CC1	-0.5	-4.9	-4.3	3.4	-24.4	-3.2	.
CC(=O)c1ccc(OCC(O)CN2CC(C)OC(C)C2)cc1 (stereo not given)	12.0	36.8	-3.3	-6.8	14.5	1.3	.
ClCc1nnc(-c2cc3c(s2)CCCC3)o1	40.2	98.2*	.	.	.	6.2	6.8
CCN(CC)C(=O)n1cnc(-c2ccccc2)c1-c1ccccc1	1.3	69.0*	-6.9	55.1	-6.9	-12.6	-11.8
OC(COCC1COc2ccccc2O1)CN1CCN(c2ccccc2F)CC1 (stereo not given)	16.8	65.3*	3.0	3.9	23.8	6.0	-9.8
O=C(c1cccc(S(=O)(=O)Nc2ccc(F)cc2)c1)N1CCOCC1	.	.	-1.9	.	-5.9	.	.
C=CCOc1ccc2c(c1)c(S(=O)(=O)c1ccc(C)cc1)cn2COC	14.3	88.0*	.	.	17.9	13.3	-21.3
COc1ccc2c(c1)OC/C(=C/c1cccs1)C2=O	4.2	2.7	-3.2	-9.0	-147.5	3.6	.
CCc1ccc2nc(Nc3nc(COC)cc(=O)[nH]3)nc(C)c2c1	14.8	11.6	.	.	12.1	-1.2	.
O=C(Nc1nc2ccsc2c(=O)s1)C1CCC1	-11.5	.	4.2	6.3	2.5	4.4	.
S=c1sc2c(Cl)ncnc2n1-c1ccccc1	59.1*	87.0*	.	.	.	-0.9	30.4
FC(F)Oc1ccc(/C=N/c2c(-c3ccc(OC(F)F)cc3)nc3n2CCS3)cc1	9.9	72.3*	-9.1	8.4	2.8	9.5	21.8
CCOc1ccc(Br)cc1S(=O)(=O)Nc1ccccc1N1CCOCC1	26.8	100.1*	-3.2	14.7	21.8	16.9	23.0
Cc1c(O)ccc(/C(Cc2ccc3ccccc3n2)=N\O)c1O	-14.7	59.2*	18.0	12.0	-35.1	12.8	-9.8
CCc1nc2n(n1)C(O)c1cc([N+](=O)[O-])ccc1S2 (stereo not given)	-15.2	.	3.0	-9.6	33.0	2.4	.
Oc1cccc(C(O)CNCc2ccc(-c3ccccc3)cc2)c1 (stereo not given)	28.1	90.7*	0.2	45.4	35.4	-3.6	-10.5
O=C(CNC(=O)C1COc2ccccc2O1)N/N=C/c1ccc([N+](=O)[O-])cc1 (stereo not given)	9.7	.	-0.1	-12.0	-18.8	8.6	.
O=C1Nc2cc(C(=O)NCCCN3CCOCC3)ccc2S/C1=C/c1ccccc1F	-11.7	.	3.0	27.2	10.0	5.5	.
Fc1cccc(-c2nnn3c2nc(Cl)c2ccccc23)c1	33.6	98.3*	.	.	.	-6.2	80.8*
SMILES	T cruzi inh	Lmaj promast	Beta cell apopt	CSC inhib	Mdm2-MdmX inh	SKKanGAS inh	Lmaj promast 1uM
Cc1ccc(C)c2[nH]c(=O)c(CN(CCCN(C)C)C(=O)NCc3ccccc3)cc12	51.8	.	1.9	-2.7	20.9	-2.0	.
c1ccc2c(NC3CCCC3)nnc(NC3CCCC3)c2c1	30.4	97.2*	5.1	7.9	24.9	1.0	11.9
CCOc1ccc(OCCOC(=O)CN(C)S(=O)(=O)c2ccc(NC(C)=O)cc2)cc1	-3.1	.	-4.4	30.2	-2.2	-10.5	.
CCN(CC)CCn1c(SCC(=O)NCc2ccco2)nc2c(sc3ccccc32)c1=O	11.7	3.1	0.2	-12.8	6.4	-0.6	.
CC(C)(C)c1cc(C(C)(C)C)cc(S(=O)(=O)CCc2ccccn2)c1	6.6	60.0*	-9.1	-14.1	-16.2	-6.4	-0.4
Cc1ccc2[nH]c3c(c2c1)CCCC3=O	-3.8	-1.4	-6.5	-6.9	28.9	-8.1	.
C/C(=N\O)C(=O)C(CN1CCCCC1)CN1CCCCC1	-7.0	78.3*	15.9	9.0	22.2	-4.0	1.7
CC1CCCN(S(=O)(=O)c2ccc(C(=O)Nc3nnc(-c4ccccn4)o3)cc2)C1 (stereo not given)	-13.7	7.6	-25.4	25.5	3.2	5.6	.
CC1CCCN(Cc2csc(N)n2)C1 (stereo not given)	-5.8	-6.9	-9.4	-20.5	-13.8	-1.2	.
Cc1ccc2[nH]c3c(c2c1)CCc1cn[nH]c1-3	1.8	51.6*	0.3	29.8	22.9	-13.2	-7.7
Cc1ccc(NC(=O)NC(=O)N(C(C)C)S(C)(=O)=O)nc1	.	77.2*	-1.8	-1.9	.	.	-16.2
Nc1nc(C23CC4CC(CC(C4)C2)C3)[nH]c(=O)n1	.	.	-1.6	-9.9	7.4	-4.3	.
COc1ccc(C2=NN(c3nc4ccccc4s3)C(=O)/C2=C\N(C)C)cc1	10.1	53.9*	-1.7	-8.5	9.1	32.7	-17.6
Nc1nc(-c2cccs2)c(NC(=O)c2ccccc2)s1	-1.8	86.2*	0.0	3.5	-40.4	3.6	-7.7
O=c1[nH][nH]cc1C=Nc1ccccc1O	-8.3	97.9*	-12.6	20.7	43.1	0.0	-4.4
CC1=CC(C)C2(CO)COC(c3cccnc3)C1C2C (stereo not given)	-20.3	80.5*	2.4	-12.7	19.4	-0.6	-3.8
CC(C)CC1Nc2ncnc(N3CCCCC3)c2N(Cc2ccc(Br)cc2)C1=O (stereo not given)	36.0	.	-1.7	29.5	18.9	38.1	.
O=C(O)CNC(=S)N(Cc1ccccc1)Cc1cccs1	9.6	-0.6	-1.3	6.2	0.8	.	.
NC1=NS(=O)(=O)NC1c1ccc(Br)cc1 (stereo not given)	-5.1	1.6	-3.9	-3.4	-7.6	-2.5	.
Cc1cc(-n2c(C)cc(C(=S)N3CCOCC3)c2C)ccc1Br	0.2	56.9*	-11.1	24.8	13.5	13.5	-8.6
CC(OC(=O)c1nc(-c2ccccc2)n(-c2ccccc2)n1)C(=O)Nc1cc(Cl)cc(Cl)c1 (stereo not given)	-27.8	0.4	-4.9	-7.7	8.0	16.0	.
C/C(=N\OCC(=O)NCC(F)(F)F)c1cc2ccccc2o1	12.3	56.3*	2.9	-0.2	-20.0	-9.3	-2.2
C/C(=C\c1ccc(N)cc1)c1nc2ccccc2[nH]1	-2.2	.	-0.9	1.6	-64.4	7.2	.
COc1ccc(C#Cc2c(-c3ccccc3)n(-c3ccccc3)c3ccc(CO)cc23)cc1	.	.	5.2	.	41.7	.	.
CC(=O)N1CCN(CC(=O)Nc2ccc([N+](=O)[O-])cc2Br)CC1	-1.3	-5.4	-1.3	-11.7	6.0	-0.5	.
COC(=O)c1sccc1-n1cccc1C(=O)C(=O)N1CCOCC1	-5.1	4.3	-1.6	-18.5	11.2	-14.9	.

High-throughput results as filed in PubChem BioAssay.
